NS3 helicase inh: inhibitors of Hepatitis C virus NS3 helicase | NS3 helicase DNA unwinding, Cy5 molecular beacon fluorescence | inhibition, % at 10.9 µM | 0.56% of 290,000 active | AID 1800;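 active = inhibition above the mean of all tested compounds plus 3 SD, set per campaign, cut at about 35% in these data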;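 note: 0% = DMSO wells and 100% = thioflavine S control wells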
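Control set: DMSO versus 110 µM thioflavine S; Material: NS3 helicase fragment of HCV; Measured by: Cy5 fluorescence at 0 and 60 min, beacon hairpin quenching; Read-out basis: percent inhibition from t60/t0 fluorescence ratio; Times: reaction time 60 min, 25 °C; Repeats: single replicate; Compound dosing: single dose, 10.9 µM nominal final, DMSO 0.8% final.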
TAAR1 ag: human TAAR1 agonism | AID 624467 | CHO RD-HGA16 TAAR1, Fluo-8 calcium fluorescence; vehicle wells 0%, saturating PEA agonist 100% | Q96RJ0 | activation, % at 3 µM | 0.99% of 360,000 active;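 active = activation above the mean activation of all test compounds in the run plus 3 SD, cut at about 38% in these data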
Target sequence (Q96RJ0 whole entry, looked up): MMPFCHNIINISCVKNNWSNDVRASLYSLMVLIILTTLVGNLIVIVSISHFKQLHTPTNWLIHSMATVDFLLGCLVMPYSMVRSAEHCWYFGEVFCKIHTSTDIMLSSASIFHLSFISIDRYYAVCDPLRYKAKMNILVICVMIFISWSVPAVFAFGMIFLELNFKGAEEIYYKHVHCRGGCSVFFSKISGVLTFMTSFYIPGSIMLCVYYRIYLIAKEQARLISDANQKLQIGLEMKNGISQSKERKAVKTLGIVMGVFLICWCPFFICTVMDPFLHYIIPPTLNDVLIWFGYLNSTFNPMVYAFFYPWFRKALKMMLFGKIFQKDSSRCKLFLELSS
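Signal – calcium-sensitive Fluo-8 signal, excitation 470-495, emission 515-575 nm · System – RD-HGA16 (CHO) cells co-expressing Gα16 and hTAAR1 · Incubation – 17-24 h seeding, 75 min 37 °C dye, 30 min RT · Compound dosing – 3 µM single concentration · Repeats – no replicates (n 1)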
TAAR1 antagonist: human TAAR1 antagonism; 1.5% of 360,000 active; inhibition, % at 3 µM; CHO RD-HGA16 TAAR1, Fluo-8 calcium fluorescence, antagonist;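 active = inhibition above a per-plate cutoff, the mean inhibition of test compounds on that plate plus 3 SD, cut at about 49% in these data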;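 note: 0% = DMSO plus EC80 beta-PEA response and 100% = DMSO alone without agonist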
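Material: RD-HGA16 CHO cells with stable hTAAR1 and Gα16; Dosing: single nominal final test compound concentration of 3 µM; Schedule: seeding 17-24 h prior, 75-min 37 °C, 30-min RT dye loading; Detection: kinetic Fluo-8 calcium fluorescence measurement; Measure: % inhibition from peak post-agonist over basal fluorescence ratio; Benchmarks: vehicle and agonist controls.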
rCAG binder: molecules binding r(CAG) RNA repeats. inhibition, % at 3 µM. AID 651821. 1.3% of 370,000 active. r(CAG) RNA repeat, TO-PRO-1 dye displacement fluorescence;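 active = inhibition above the plate cutoff, the mean of all test compounds on that plate plus 3 SD, cut at about 35% in these data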;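 note: 0% = DMSO alone and 100% = 100 µM mitoxantrone as full dye displacement; higher means more dye released from RNA so lower well fluorescence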
HCV core dimer: HCV core protein dimerization inhibition; 0.33% of 300,000 active; inhibition, % at 5 µM; TR-FRET GST/Flag-core106 dimerization, 1536-well; AID 1899;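 active = inhibition above the mean of all tested compounds plus 3 SD, set per screening campaign, cut at about 45% in these data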
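System: GST/Flag-tagged HCV core106 proteins. Incubation: compound-protein-antibody incubation 4 h at 22.5 °C. Technique: HTRF with 340 nm excitation, 617/671 nm emission. Medium: KF-containing HEPES buffer, pH 7.45, DTT, CHAPS, BSA. Read-out: inhibition (%) from 671 over 617 nm ratio. Also added: Eu(K)-anti-GST 90 ng/mL plus XL665-anti-Flag 1 µg/mL.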
* = called active by the depositor; . = not tested or not shown. Most compounds without a hit are left out; they make up all but 3.7% or so of the library.

SMILES	NS3 helicase inh	TAAR1 ag	TAAR1 antagonist	rCAG binder	HCV core dimer
CN(C)c1ccc(CC(=O)N2CCCC(c3cc(C(=O)Nc4ccc(C(C)(C)C)cc4)no3)C2)cc1 (stereo not drawn)	.	2	55*	32	.
C=CCC[C@H](Cc1ccc(F)cc1)C(=O)OC[C@@H](C)NC(=O)[C@@H](CC=C)CC(=O)N[C@H](CO)Cc1ccccc1	.	17	51*	-5	.
COc1ccc(/C=N/NC(=O)c2nn(-c3ccc(C)c(C)c3)c(=O)c3ccccc23)cc1	9	8	10	2	56*
CC(C)(C)C(=O)Nc1ccc(C(=O)N/N=C/c2ccccc2OC(=O)c2ccccc2)cc1	-4	16	53*	8	12
C=CCn1c(CSCc2ccc(Cl)cc2)nnc1SCC(=O)NCc1ccccc1	-5	18	44	-5	7
O=S1(=O)C=CCN1Cc1cn(Cc2cccc(C(F)(F)F)c2)nn1	.	.	.	3	.
COc1ccc(CCNC(=O)C(=O)NCC2OCCN2S(=O)(=O)c2cc(F)ccc2F)cc1 (stereo not drawn)	19	15	55*	9	15
COC(=O)C[C@H]1CC[C@H]2[C@H](COc3ccc(NC(=O)Cc4cccs4)cc3C(=O)N2C)O1	.	.	.	4	.
COC(=O)C1CN(Cc2ccc(F)cc2)CCS(=O)(=O)N1Cc1ccc(F)cc1 (stereo not drawn)	.	.	.	1	.
CCCN1CCS(=O)(=O)N(Cc2cn(Cc3ccc(C)cc3)nn2)C(C(=O)OC)C1 (stereo not drawn)	.	.	.	2	.
O=C1NC(=O)/C(=C/c2ccccc2Oc2ccc(Cl)cc2)S1	19	1	-13	19	16
COc1ccc(-c2csc(NCCc3nc4cc(Cl)c(Cl)cc4n3CCCO)n2)cc1	.	10	55*	7	0
Cc1cc(Cl)ccc1N=c1ssnc1Cl	4	42*	29	7	-6
CCCN1C(=O)/C(=C/c2ccc(N3CCOCC3)cc2)NC1=S	-1	54*	43	-19	-15
CCOc1cccc(-c2c(C(=O)N/N=C/c3sccc3C)nnn2-c2nonc2N)c1	8	31	-4	11	9
Cn1c2ccccc2c(=O)c2c(=O)n(C3CCCCCC3)c(C3CCCCC3)nc21	5	38*	1	3	.
CC(C)(C)c1ccc(S(=O)(=O)N2CCC(C(=O)NCCC3=CCCCC3)CC2)cc1	.	.	.	2	.
CC1Sc2ccc(S(=O)(=O)N3CCC(C(=O)Nc4cccc(Cl)c4)CC3)cc2NC1=O (stereo not drawn)	-3	4	49*	10	17
CC(=O)Nc1cccc(NC(=O)c2ccc3c(c2)CCN3S(=O)(=O)c2ccccc2)c1	-15	5	50*	8	8
Cc1cccc(C)c1-n1c(C)cc(/C=N\Nc2ccc([N+](=O)[O-])cn2)c1C	-10	15	51*	5	7
Cc1cc(C=C2C(=O)CCCC2=O)c(C)n1-c1ccccc1	25	1	6	15	55*
CN(Cc1ccc(OC(F)F)cc1)C(=O)c1cccc(S(=O)(=O)N2CCN(c3ccccc3)CC2)c1	.	9	75*	5	.
CN1CCN(C(=O)C(=O)c2cn(CC(=O)N3CCCCCC3)c3ccccc23)CC1	.	2	0	4	.
CN(C(=O)c1ccc(NC(=O)Cc2ccc([N+](=O)[O-])cc2)cc1)C1CCCC1	.	48*	38	-1	.
Cc1ccccc1CN1CCCCC(NC(=O)c2ccc(Br)cc2)C1=O (stereo not drawn)	.	.	.	1	.
SMILES	NS3 helicase inh	TAAR1 ag	TAAR1 antagonist	rCAG binder	HCV core dimer
COc1ccc(OC)c(S(=O)(=O)N2CCC(C(=O)Nc3ccc(C)c(C)c3)CC2)c1	-7	31	61*	-1	1
Oc1ccc(C(c2nnnn2C2CCCC2)N2CCc3ccccc3C2)cc1 (stereo not drawn)	-11	82*	84*	-3	19
CCOC(=O)C1=C(Cn2cnc3ccccc32)NC(=O)NC1c1cc(C)ccc1C (stereo not drawn)	-38	58*	65*	-4	6
CCOc1ccc(-c2[nH]ncc2Oc2ccccc2OCC)c(O)c1	-20	17	49*	7	5
O=C(NCCc1cn2ccccc2n1)c1cc(COc2ccc3ncccc3c2)on1	9	21	87*	-4	4
COc1ccc(NC(=O)c2cc(-c3cc(Cl)ccc3OC)n[nH]2)c(OC)c1	.	2	54*	12	.
CC(=O)c1c(C)[nH]c(C(=O)CSc2nnc(-c3ccccc3)o2)c1C	6	33	56*	7	3
O=C(C1CCCN1S(=O)(=O)c1ccc(Br)s1)N1CCN(c2ccccc2)CC1 (stereo not drawn)	.	.	.	3	.
COC(=O)[C@]12C[C@H](CC(=O)NCC3CCCCC3)C(=O)N(Cc3ccccc3)C1=C[C@H](C(C)C)O[C@@H]2C1CC1	.	-3	-47	2	.
COc1ccc(C)c2sc(N(CCCN(C)C)C(=O)c3ccc(S(=O)(=O)N4CCc5ccccc5C4)cc3)nc12	.	48*	41	8	-2
Cc1ccc(-c2cc(C(=O)NCCc3ccc(S(N)(=O)=O)cc3)c3ccccc3n2)cc1	13	6	51*	13	-4
Cc1sc(NC(=O)Cn2[nH]c(=O)c3ccccc3c2=O)nc1-c1ccccc1	6	0	17	21	49*
CCc1ccc(NC(=O)C2CCN(S(=O)(=O)c3ccc4c(c3)NC(=O)C(C)S4)CC2)cc1 (stereo not drawn)	0	2	12	7	16
COc1ccccc1-n1c(SCC(=O)N2CCOCC2)nc(O)cc1=O	6	0	3	7	-16
CC(C)C[C@H](NC(=O)c1[nH]cnc1C(=O)Nc1ccc(CNC(=O)OC(C)(C)C)cc1)C(=O)OCc1ccccc1	.	16	53*	16	2
CN(CC(=O)Nc1cccc(F)c1)CC(=O)Nc1cccc(S(=O)(=O)N(C)c2ccccc2)c1	.	26	63*	7	.
O=C(NNC(=O)c1cc2cc3ccccc3nc2s1)c1cccc(Cl)c1	2	10	-1	6	58*
CCCCOCCCNC(=O)C[C@H]1C[C@@]2(C(=O)OC)C(=C[C@H](C(C)(C)C)O[C@@H]2C)N(Cc2cccc3ccccc23)C1=O	.	.	.	9	.
COc1ccc(/C=N/n2cncn2)cc1Cn1cc([N+](=O)[O-])cn1	8	0	1	0	-3
CCCCc1cc(=O)oc2cc(C)c(CN3CCCC3)c(O)c12	33	-1	-16	26	51*
COc1ccc(-c2cc(NC(C)=O)c3ncc(-c4cccc(C(F)(F)F)c4)n3c2)c(OC)c1	.	-1	35	8	.
Cc1occc1-c1nnc(SCC(=O)NCc2ccc(Cl)cc2)n1-c1ccccc1	.	.	.	5	.
O=C(CN1C(=O)c2cccc3cccc1c23)N1CCc2ccccc2C1	2	13	2	-4	-3
NC(Cc1ccccc1)c1csc(NC(=O)c2cccc(OC(F)(F)F)c2)n1 (stereo not drawn)	.	45*	12	11	.

High-throughput results (PubChem)
